Measurements pooled from the literature.
Target: Mitogen-activated protein kinase 12 (MAPK12, Homo sapiens, UniProt P53778)
One construct used (P53778 1-367): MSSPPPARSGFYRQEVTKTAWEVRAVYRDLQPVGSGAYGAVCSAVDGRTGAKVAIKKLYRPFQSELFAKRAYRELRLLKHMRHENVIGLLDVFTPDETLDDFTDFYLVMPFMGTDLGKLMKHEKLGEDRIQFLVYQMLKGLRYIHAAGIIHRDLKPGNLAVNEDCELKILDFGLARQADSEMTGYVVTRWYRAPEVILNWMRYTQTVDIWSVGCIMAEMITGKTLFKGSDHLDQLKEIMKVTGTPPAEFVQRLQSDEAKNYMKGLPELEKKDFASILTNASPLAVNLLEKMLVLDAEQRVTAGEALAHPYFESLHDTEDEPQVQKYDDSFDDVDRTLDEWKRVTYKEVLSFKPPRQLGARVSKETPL

| observed | technique | tested at | remaining binding | Compound |
| --- | --- | --- | --- | --- |
| binding | competition with immobilised ligand | 1 µM | 100% | CNC(=O)[C@@H]1CC[C@@H](n2c(-c3ccc4cnccc4c3)nc3ccc(C(=O)NCc4cccc(C(N)=O)c4)cc32)C1 |
| binding | competition with immobilised ligand | 1 µM | 98% | Nc1ncc2c(n1)-c1c([nH]c3ccc(C#CC4CC4)cc13)CCCC2 |
| binding | competition with immobilised ligand | 1 µM | 100% | O=C(Nc1c[nH]nc1C(=O)NC1CCNCC1)c1cc(F)cc(F)c1 |
| cell-free assay | competition with immobilised ligand | 1 µM | 100% | O=C(Nc1cccnn1)N1CC(C/C=C/c2cncc(Oc3ccc(C(F)(F)F)cn3)n2)C1 |
| binding | competition with immobilised ligand | 1 µM | 100% | O=C(NCCCN1CCOCC1)c1ccc(Nc2nccc(-c3cc4ccccc4s3)n2)cc1 |
| binding |  | 1 µM | 100% | COc1ccnn2ncc(-c3ccnc(N(C)C)n3)c12 |
| binding | competition with immobilised ligand | 1 µM | 100% | O=C(NCCCN1CCOCC1)c1ccc(Nc2ncc(Cl)c(-c3ccc(Cl)s3)n2)cc1 |
| cell-free assay | competition with immobilised ligand | 1 µM | 100% | COc1ccc2cc(OCC3(C(=O)O)CN(C(=O)c4ccc(F)cc4)C3)ccc2c1 |
| binding |  | 1 µM | 100% | CN(C)c1ncc(F)c(-c2cnn3ncccc23)n1 |
| binding | competition with immobilised ligand | 1 µM | 100% | Cc1nc(N2CC[C@@H](O)C2)ncc1-c1cc(C(F)(F)F)cc2[nH]ncc12 |
| binding | competition with immobilised ligand | 1 µM | 88% | O=C(c1ccc(Nc2nccc(-c3cc4ccccc4s3)n2)cc1)N1CCC(N2CCCC2)CC1 |
| binding | competition with immobilised ligand | 1 µM | 96% | C=CC(=O)N1CCC(C(=O)NCC(=O)N2CCN(c3nc(-c4cnc(N)nc4C(F)F)nc(N4CCOCC4)n3)CC2)CC1 |
| binding |  | 1 µM | 90% | CN(C)c1nccc(-c2cnc3ncccn23)n1 |
| cell-free assay | competition with immobilised ligand | 1 µM | 96% | CNC(=O)Nc1ccc2c(c1)[C@@]1(CC2)OC(=O)N(CC(=O)N(Cc2ccc(F)cc2)[C@@H](C)C(F)(F)F)C1=O |
| binding |  | 1 µM | 37% | C[C@H]1CCN(c2nccc(-c3cnn4ncccc34)n2)C1 |
| cell-free assay | competition with immobilised ligand | 0.1 µM | 100% | Cc1c[nH]c2nccc(Oc3c(F)cc(Nc4cc(Cl)nc(N)n4)cc3F)c12 |
| binding |  | 1 µM | 100% | CN(CCCC(F)(F)F)c1nccc(-c2cnn3ncccc23)n1 |
| cell-free assay | competition with immobilised ligand | 5 µM | 96% | COc1ncc2cc3ccccc3nc2c1C#N |
| binding |  | 1 µM | 65% | c1cnn2ncc(-c3ccnc(N4CCC45COC5)n3)c2c1 |
| cell-free assay | competition with immobilised ligand | 1 µM | 68% | CC1=C(C#N)C(c2ccc3c(c2)c(NC(=O)c2ccccc2C)nn3C)C(C#N)=C(C)N1 |
